Measured values collected from several papers.
Target: Serine/threonine-protein kinase pim-1 (PIM1, Homo sapiens, UniProt P11309)

CC(C)(C)c1cc(C=C(C#N)C#N)cc(Br)c1O  remaining activity (enzyme activity; inhibitor; 0.5 µM): 94.7%
N#CC1(c2ccccn2)CCN(Cc2cc(C(=O)O)c(=O)n3ccccc23)CC1  remaining binding (cell-free assay; competition with immobilised ligand; 1 µM): 99%
O=c1[nH]c2ccccc2n1C1CCN(Cc2ccc(-c3[nH]c4cc5ncnc5cc4nc3-c3ccccc3)cc2)CC1  remaining signal (cell-free assay; 0.5 µM): 106%
Cn1cncc1[C@@](O)(COc1ccc(C#N)cc1-c1ccc(OC(F)(F)F)cc1)c1ccc(C#N)cc1  remaining binding (cell-free assay; competition with immobilised ligand; 1 µM): 100%
Cn1cc(-c2cc(F)cc(N3CCn4c(cc5c4CCCC5)C3=O)c2CO)cc(Nc2ccc(N3CCN(C4COC4)CC3)cn2)c1=O  inhibition (enzyme activity; inhibitor; 0.1 µM): 11%
Cc1nn(C)cc1-c1nc2c(N3CCN(Cc4ccc(Cl)cc4)CC3)c(Cl)cnc2[nH]1  remaining binding (binding; competition with immobilised ligand; 1 µM): 100%
Cn1cc(-c2cccc(N3CCc4c(sc5c4CC(C)(C)C5)C3=O)c2CO)cc(Nc2ccncn2)c1=O  inhibition (enzyme activity; inhibitor; 1 µM): 2%
COc1ncccc1-c1cnn2ccc(N3CCN(C(=O)OC(C)C)CC3)nc12  remaining binding (binding; competition with immobilised ligand; 1 µM): 100%
